Results published in paper PMC10357533 (ACS Omega, 2023).
pIC50: −log10 of the molar value. ≈ marks a conversion by molar mass, not a printed value. Entries after “also recorded” stand apart in the source; their conditions may differ.

Tests used:
M. separata = conditions: at 5 μg/mL concentration; cited from earlier work
Aedes aegypti larvae = assay: Mosquito larvicidal assay; assay type: in vivo; conditions: for LC90: (95% confidence limits); for LC50: Aedes aegypti
Method in brief: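 Larvae came from later generations of a wild-derived Ae. aegypti colony kept at 25 ± 2 °C, 65–75% RH and 12:12 h light/dark. Twenty larvae per 150 mL of test solution were exposed at 100 down to 1.5625 μg/mL (twofold steps plus 75), with DMSO as vehicle. Controls were permethrin and DMSO (1 mL/150 mL). Mortality was scored at 24–96 h over four independent experiments.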

[1] = target: electric eel (Electrophorus electricus) AChE (Electrophorus electricus, UniProt O42275); assay: Acetylcholinesterase; assay type: biochemical; conditions: for inhibition at 4 µg/mL / inhibition at 20 µg/mL / inhibition at 100 µg/mL / inhibition at 250 µg/mL: read-out: AChE inhibitory activity
Sequence of electric eel (Electrophorus electricus) AChE (O42275 24-633): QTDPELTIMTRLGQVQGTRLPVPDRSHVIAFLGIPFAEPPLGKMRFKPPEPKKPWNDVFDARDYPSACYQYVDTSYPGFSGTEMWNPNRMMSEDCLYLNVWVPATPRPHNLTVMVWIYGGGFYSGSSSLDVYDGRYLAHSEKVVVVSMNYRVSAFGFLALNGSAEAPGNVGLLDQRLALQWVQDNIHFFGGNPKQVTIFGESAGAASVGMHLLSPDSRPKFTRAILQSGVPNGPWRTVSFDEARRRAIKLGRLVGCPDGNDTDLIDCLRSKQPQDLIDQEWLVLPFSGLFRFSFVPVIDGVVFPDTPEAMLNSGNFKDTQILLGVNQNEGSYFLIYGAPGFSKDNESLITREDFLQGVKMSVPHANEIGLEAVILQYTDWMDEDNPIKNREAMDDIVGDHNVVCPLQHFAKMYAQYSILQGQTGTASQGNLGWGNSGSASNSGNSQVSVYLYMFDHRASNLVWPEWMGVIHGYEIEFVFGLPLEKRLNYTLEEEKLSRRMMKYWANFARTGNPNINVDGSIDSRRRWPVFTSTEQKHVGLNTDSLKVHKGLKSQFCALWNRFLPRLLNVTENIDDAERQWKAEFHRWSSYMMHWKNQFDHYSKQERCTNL
Method in brief: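 Electric eel AChE (0.25 IU/mL) was mixed with pH 8 phosphate buffer and test compound solution (500, 100, 20 or 4 μg/mL, diluted in water from DMSO stock) and held 15 min at 25 °C. DTNB (2.5 mM) and acetylthiocholine iodide (2.5 mM) were added, followed by 10 min more at 25 °C. Absorbance was read at 405 nm. Galantamine was the positive control, run in triplicate plates.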

[2] = Solubility of compounds for larvicidal testing; assay type: physicochemical; conditions: larvicidal test, compounds dissolved in DMSO
Plutella xylostella = conditions: at 500 μg/mL; cited from earlier work
Anopheles arabiensis = conditions: compared with temephos; cited from earlier work

Row | Compound | LC90 (Aedes aegypti larvae; 24 h exposure) | LC90 (Aedes aegypti larvae; 48 h exposure) | LC90 (Aedes aegypti larvae; 72 h exposure) | LC50 (Aedes aegypti larvae; 24 h) [µg/mL] | LC50 (Aedes aegypti larvae; 48 h) [µg/mL] | LC50 (Aedes aegypti larvae; 72 h) [µg/mL] | LC50 (Aedes aegypti larvae; 96 h) [µg/mL] | pIC50 [1] | inhibition at 4 µg/mL [1] [%] | inhibition at 20 µg/mL [1] [%] | inhibition at 100 µg/mL [1] [%] | inhibition at 250 µg/mL [1] [%] | further results
1 | Cc1cc(Cl)cc2c1NC(c1cc(Br)nn1-c1ncccc1Cl)N(C)C2=O (centres unmarked) [2-(3-bromo-1-(3-chloropyridine-)-2-yl)-1H-pyrazol-5-yl-6-chloro-3,8-dimethyl-2,3-dihydroquinazolin-4(1H)-one] |  |  |  |  |  |  |  |  |  |  |  |  | mortality (M. separata): 80%
2 | Cc1nc2ccccc2c(=O)n1CC(=O)Nc1ccc(Br)cc1 [4a, N-(4-Bromophenyl)-2-(2-methyl-4-oxoquinazolin-3(4H)-yl)acetamide] | 8.528 (7.729–9.730) μg/mL | 6.396 (5.755–7.334) μg/mL | 5.273 (4.620–6.340) μg/mL | 5.82 (≈ 15.6 µM) | 3.66 (≈ 9.84 µM) | 2.26 (≈ 6.07 µM) | 1.49 (≈ 3.99 µM) | 3.15 | 3.75 | 14 | 28.6 | 48.5 | LC90 (Aedes aegypti larvae; 96 h exposure): 4.470 (3.864–5.530) μg/mL
3 | Cc1nc2ccccc2c(=O)n1CC(=O)Nc1ccc(Cl)cc1 [4b, N-(4-Chlorophenyl)-2-(2-methyl-4-oxoquinazolin-3(4H)-yl)acetamide] | 31.11 (26.90–37.20) μg/mL | 7.610 (6.607–9.160) μg/mL | 6.945 (6.055–8.327) μg/mL | 12.7 (≈ 38.7 µM) | 3.64 (≈ 11.1 µM) | 3.48 (≈ 10.6 µM) |  | 3.30 | 18.1 | 26.6 | 34.7 | 72.9 | 
4 | Cc1nc2ccccc2c(=O)n1CC(=O)Nc1cccc(Cl)c1 [4c, N-(3-Chlorophenyl)-2-(2-methyl-4-oxoquinazolin-3(4H)-yl)acetamide] |  |  |  | 15.1 (≈ 45.9 µM) | 10.1 (≈ 30.8 µM) | 4.42 (≈ 13.5 µM) | 1.8 (≈ 5.49 µM) | 3.64 | 15.4 | 29.3 | 56.5 | 97.8 | 
5 | Cc1nc2ccccc2c(=O)n1CC(=O)Nc1ccccc1Cl [4d, N-(2-Chlorophenyl)-2-(2-methyl-4-oxoquinazolin-3(4H)-yl)acetamide] |  |  |  | 52.4 (≈ 160 µM) | 22.7 (≈ 69.3 µM) | 4.2 (≈ 12.8 µM) |  | 3.34 | 7.58 | 19.2 | 36.5 | 70.3 | 
6 | COc1ccc(NC(=O)Cn2c(C)nc3ccccc3c2=O)cc1 [4e, N-(4-Methoxyphenyl)-2-(2-methyl-4-oxoquinazolin-3(4H)-yl)acetamide] | 25.81 (21.16–33.50) μg/mL | 16.26 (12.95–22.06) μg/mL | 12.27 (9.67–17.09) μg/mL | 9.25 (≈ 28.6 µM) | 4.27 (≈ 13.2 µM) | 2.76 (≈ 8.52 µM) | 1.28 (≈ 3.96 µM) |  |  |  |  |  | LC90 (Aedes aegypti larvae; 96 h exposure): 7.414 (5.780–10.598) μg/mL
7 | Cc1ccc(NC(=O)Cn2c(C)nc3ccccc3c2=O)cc1 [4f, 2-(2-Methyl-4-oxoquinazolin-3(4H)-yl)-N-(p-tolyl)acetamide] | 14.67 (13.22–16.69) μg/mL | 14.33 (12.51–17.09) μg/mL | 11.29 (9.56–14.17) μg/mL | 8.67 (≈ 28.2 µM) | 5.92 (≈ 19.3 µM) | 2.08 (≈ 6.78 µM) |  | 3.73 | 17.6 | 34.2 | 62.8 | 98.9 | 
8 | Cc1ccccc1NC(=O)Cn1c(C)nc2ccccc2c1=O [4g, 2-(2-Methyl-4-oxoquinazolin-3(4H)-yl)-N-(o-tolyl)acetamide] |  |  |  |  |  |  |  | 3.31 | -1.33 | 13.4 | 34.6 | 73.1 | solubility [2]: insoluble; also recorded: not soluble
9 | Cc1nc2ccccc2c(=O)n1CC(=O)Nc1ccccc1 [4h, 2-(2-Methyl-4-oxoquinazolin-3(4H)-yl)-N-phenylacetamide] |  |  |  |  |  |  | > 50 |  |  |  |  |  | LC90 (Aedes aegypti larvae; 96 h exposure): >50 (96 h) μg/mL; larvicidal activity (in words) (Aedes aegypti larvae; compared with the other compounds): less activity
10 | Cc1nc2ccccc2c(=O)n1CC(=O)Nc1ccc([N+](=O)[O-])cc1 [4i, 2-(2-Methyl-4-oxoquinazolin-3(4H)-yl)-N-(4-nitrophenyl)acetamide] |  |  |  |  |  |  |  | 3.34 | 2.5 | 6.08 | 35.5 | 75.6 | solubility [2]: insoluble; also recorded: not soluble
11 | Clc1cc(Cl)c2ncnc(SCc3ccc(Cl)nc3)c2c1 [6,8-dichloro-4-(((6-chloropyridine-3-yl)methyl)thio)quinazoline] |  |  |  |  |  |  |  |  |  |  |  |  | mortality rate (Plutella xylostella): 85%
12 | COC(=O)C1=C(C)Nc2nc3ccc(I)cc3c(=O)n2C1c1ccc(Cl)cc1 (centres unmarked) [methyl 4-(4-chlorophenyl)-8-iodo-2-methyl-6-oxo-1,6-dihydro-4H-pyrimido[2,1-b]quinazoline-3-carboxylate] |  |  |  |  |  |  |  |  |  |  |  |  | larvicidal activity (in words) (Anopheles arabiensis): significantly stronger than temephos
13 | CC1(C)C(C=C(Cl)Cl)C1C(=O)OCc1cccc(Oc2ccccc2)c1 (centres unmarked) [permethrin, reference compound] | 0.00246 (0.00192–0.00344) μg/mL |  |  | 0.000643 (≈ 0.00164 µM) |  |  |  |  |  |  |  |  | 
